# Assay results reported in PubChem BioAssay.
# Active and inactive are the calls of the source.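 The calls were made as follows, unless noted: active = GFP response above 150% of the DMSO level; inconclusive = fewer than 70 events counted for a yeast strain; inactive = the rest.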
# What was measured:
# [1] = RPL19A-GFP modulators, yeast TOR pathway, confirmation, cell-based, S. cerevisiae, flow cytometry, cherry picks, mother/daughter gates (AID 2270;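 active = GFP response below 50% of the DMSO control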); conditions: S. cerevisiae RPL19A-GFP strain, 3 h, at 10 µM, stronger effect = lower value, 100 = same GFP as DMSO wells
# [2] = LAP4-GFP expression modulators in yeast, confirmation, cell-based, cherry picks, flow cytometry, mother/daughter gates (AID 2271;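 active = GFP response above 150% of the DMSO control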;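 also: ratio of sample to DMSO plate mean so 100% equals DMSO level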); conditions: S. cerevisiae LAP4-GFP strain, 3 h, at 10 µM, stronger effect = higher value, 100 means same as DMSO control
# Outline: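 Measured by: GFP by flow cytometry. Test system: GFP-fusion yeast strain. Input: yeast cells seeded at OD600 of 0.2. Timing: 30 °C, 3 h compound incubation, rotating. Buffer or medium: synthetic complete medium for yeast. Benchmarks: DMSO-only negative wells, rapamycin 400 ng/mL positive wells. Compound: 10 µM single dose.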
# [3] = modulators of MEP2-GFP levels in yeast, confirmation, S. cerevisiae, flow cytometry GFP, cherry picks (AID 2272;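 active = GFP response above 150% of the DMSO control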;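 also: ratio of well signal to plate DMSO mean so 100% equals DMSO level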); conditions: S. cerevisiae MEP2-GFP strain, 3 h, at 10 µM, stronger effect = higher value
# [4] = AGP1-GFP expression modulators, hit retest, confirmation, cell-based, flow cytometry, S. cerevisiae, cherry picks (AID 2273);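 also: median GFP channel fluorescence over the whole cell population gate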; conditions: S. cerevisiae AGP1-GFP strain, 3 h, at 10 µM
# [5] = modulators of CIT2-GFP expression in yeast, confirmation, S. cerevisiae, GFP fusion, cherry picks, mother/daughter gates (AID 2274); conditions: S. cerevisiae CIT2-GFP strain, flow cytometry, 3 h, at 10 µM, stronger effect = higher value
# [6] = measured here: daughter cell gate
# [7] = measured here: mother cell gate
# [8] = measured here: daughter cell gate response
# [9] = measured here: mother cell gate response
Compound,GFP response vs DMSO [1],"GFP response vs DMSO [1, 6]","GFP response vs DMSO [1, 7]",GFP response relative to DMSO [2],"GFP response relative to DMSO [2, 8]","GFP response relative to DMSO [2, 9]",GFP response vs DMSO [3],"GFP response, % of DMSO [4]","GFP response, % of DMSO [5]","GFP response, % of DMSO [5, 6]","GFP response, % of DMSO [5, 7]"
Cc1ccc(C)c(-c2nnc(NC(=O)c3ccc([N+](=O)[O-])o3)o2)c1,101% (inactive),95.7%,101%,115% (inactive),114%,116%,107% (inactive),91.6% (inactive),90.1% (inactive),90.2%,87%
COc1cc(/C=C2\C(=O)ON=C2c2ccccc2)cc(Br)c1O,92.7% (inactive),95.6%,88.3%,114% (inactive),113%,115%,99.3% (inactive),92.7% (inactive),94.4% (inactive),95.8%,89.3%
CCCCn1c(=O)c(C(=O)OCC)c(O)c2ccccc21,106% (inactive),101%,108%,105% (inactive),102%,108%,99% (inactive),97.5% (inactive),94.4% (inactive),90.2%,94.4%
NS(=O)(=O)c1ccc(Sc2ccccn2)c([N+](=O)[O-])c1,97.4% (inactive),98.6%,98.5%,97.9% (inactive),99.2%,98.3%,100% (inactive),101% (inactive),98.3% (inactive),101%,98.5%
Cc1ccc(Cl)cc1N1CCN(C(=O)CSc2ccsc2[N+](=O)[O-])CC1,98% (inactive),97.4%,97.8%,97% (inactive),95.9%,96.2%,101% (inactive),99.4% (inactive),100% (inactive),99.2%,99.3%
O=C(/C=C/c1ccccn1)c1cc(Br)ccc1O,81.7% (inactive),93.3%,72.8%,218% (active),177%,210%,109% (inactive),102% (inactive),86.1% (inactive),94.8%,77.3%
COc1ccc(NC(=O)C2C3C=CC(C3)C2C(=O)NCc2ccco2)c(OC)c1 (configuration not stated),97.6% (inactive),94.4%,93.3%,100% (inactive),96%,94.4%,101% (inactive),103% (inactive),98.6% (inactive),95.8%,96%
O=C(/C=C/c1c(F)cccc1Cl)c1ccc(F)cc1,104% (inactive),104%,101%,118% (inactive),120%,120%,157% (inactive),104% (inactive),126% (inactive),129%,120%
Cc1[nH]c2ccccc2c1C(c1ccccn1)N1CCC(C(N)=O)CC1 (configuration not stated),97.4% (inactive),99.1%,96.6%,96.7% (inactive),99.2%,97.2%,98.3% (inactive),94.7% (inactive),101% (inactive),103%,101%
CC(=O)Nc1ccc(NC(=O)c2nc(S(=O)(=O)Cc3ccccc3)ncc2Cl)cc1,98.5% (inactive),99.8%,96.9%,106% (inactive),105%,105%,110% (inactive),96.8% (inactive),100% (inactive),101%,99.3%
FC(F)(F)c1cc(-c2cccs2)nc2cc(-c3cccs3)nn12,103% (inactive),102%,102%,97% (inactive),97.5%,97.3%,103% (inactive),95.1% (inactive),93% (inactive),92%,94.4%
CCN(Cc1ccccc1)S(=O)(=O)c1ccc(C(=O)Nc2nnc(C)o2)cc1,97.2% (inactive),98.5%,98.6%,102% (inactive),102%,107%,102% (inactive),100% (inactive),101% (inactive),102%,101%
CCCCCn1c(=O)c(C(=O)OCC)c(O)c2ccccc21,97.6% (inactive),96.1%,99.7%,99.2% (inactive),96%,100%,102% (inactive),90% (inactive),92.6% (inactive),89.9%,93.8%
Cc1c(O)ccc(C(=O)CN2CCN(c3ccc(F)cc3)CC2)c1O,98% (inactive),97.3%,96.7%,101% (inactive),99%,101%,106% (inactive),101% (inactive),101% (inactive),99.3%,102%
COc1ccc(C(=O)C2CCCN(C(=O)c3cccs3)C2)cc1F (configuration not stated),102% (inactive),101%,101%,98.2% (inactive),99.1%,98.4%,99% (inactive),103% (inactive),100% (inactive),103%,99.3%
CCOC(=O)Cc1csc(NC(=O)c2sc3nc4ccc(CC)cc4cc3c2N)n1,98.9% (inactive),99.5%,99.4%,95.3% (inactive),94.4%,97.4%,108% (inactive),107% (inactive),98.6% (inactive),99.3%,99.3%
Cc1cccc(Nc2nc(-c3ccccn3)cs2)n1,77.9% (inactive),104%,66.6%,137% (inactive),138%,120%,110% (inactive),89.8% (inactive),100% (inactive),121%,83.7%
CCCCCCc1cc2cc(-c3nnc(-c4ccccc4OC)o3)c(=O)oc2cc1O,98.7% (inactive),99.3%,98.4%,111% (inactive),105%,111%,106% (inactive),99.1% (inactive),100% (inactive),101%,98.2%
O=[N+]([O-])c1ccc(N2N=C(c3ccco3)CC2c2ccccc2)cc1 (configuration not stated),104% (inactive),104%,97.7%,107% (inactive),104%,108%,131% (inactive),99.8% (inactive),105% (inactive),105%,103%
COc1ccc(N=Cc2nc(-c3ccccc3)oc2OC(C)=O)cc1,100% (inactive),99.1%,101%,107% (inactive),96.5%,111%,95.4% (inactive),94% (inactive),90.7% (inactive),90.9%,88.6%
CCCCCCCCn1c(=O)c(C(=O)OCC)c(O)c2ccccc21,98.4% (inactive),99.4%,99.4%,92.8% (inactive),92.8%,92.9%,100% (inactive),99.3% (inactive),101% (inactive),101%,101%
COc1ccccc1C(=O)N1CCN(c2cccc(Cl)c2)CC1,97.2% (inactive),98.9%,95.8%,102% (inactive),102%,99.3%,100% (inactive),95.6% (inactive),96.9% (inactive),99.1%,95%
Cc1ccc(N(C(=O)CNC(=O)c2ccco2)C(C(=O)NC2CCCC2)c2cccnc2)cc1C (configuration not stated),104% (inactive),100%,108%,95.7% (inactive),95.9%,95.2%,99% (inactive),105% (inactive),102% (inactive),99.2%,102%
CCn1c(=O)c(C(=O)Nc2ccsc2C(=O)OC)c(O)c2ccccc21,103% (inactive),101%,103%,93.1% (inactive),92.6%,94.1%,96.8% (inactive),103% (inactive),100% (inactive),99.2%,101%
COc1ccc(N2C(=O)c3cccc4cccc(c34)C2=O)nn1,98% (inactive),97.3%,98.7%,89% (inactive),91%,91.1%,97.8% (inactive),98% (inactive),92.6% (inactive),93.2%,91.2%
Cc1cc(C)c(C(=O)COC(=O)c2ccc([N+](=O)[O-])o2)cc1C,100% (inactive),102%,98.2%,102% (inactive),102%,104%,101% (inactive),105% (inactive),100% (inactive),101%,97.1%
O=C(c1ccc(Cl)cc1)N1CCN(c2cccc3[nH]ccc23)CC1,94.6% (inactive),94.1%,93.1%,108% (inactive),107%,105%,105% (inactive),91.9% (inactive),96.9% (inactive),99.1%,95%
